Results: ChEMBL document CHEMBL4513216, “Probing the Open Global Health Chemical Diversity Library for Multistage-Active Starting Points for Next-Generation Antimalarials” (ACS Infect Dis, 2020)

Experiment: Toxicity liver stage against HepG2, at 10uM
Type: cell-based
Parameters: test concentration 10 uM, cell line HepG2-A16-CD81EGFP
Settings: human, HepG2-A16-CD81EGFP cells; read-out: INHIBITION
How it was run: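 Uninfected HepG2-A16-CD81EGFP cells, 3 × 10^3 per well, 1536-well, plated on prespotted compound at 10 μM final, parasite-free screening media added to match infected plates; puromycin 10 μM positive, DMSO 0.5% negative; run in parallel with 48 h PbLuc assay at 37 °C, 5% CO2; viability by CellTiter-Glo luminescence, normalized to controls.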

Row | Structure (SMILES) | cytotoxicity at 10 µM [%]
1 | CC(C)NC(=O)N1CC[C@@H](N(C)C)[C@@H]1Cc1ccccc1 | 9.82
2 | CC(C)COC1CC2(CCN(Cc3nccn3C)CC2)C1 | -158
3 | CN(C)C(=O)[C@@H]1C[C@@H]2CCN(C3CCOCC3)C[C@@H]2O1 | -7.56
4 | CC(C)n1nc(CN2CCCC2=O)c2c1CN(C(=O)c1ccco1)C2 | 5.35
5 | CCn1cc2c(n1)CN(Cc1ccoc1)CC2COCC1CC1 (stereo not given) | -23.3
6 | Cc1nn(C)c(C)c1OCC(=O)NCC(O)c1ccco1 (stereo not given) | -4.71
7 | C=C(C)COc1ccccc1CN1CCC(NC(C)=O)CC1 | 11.9
8 | CCS(=O)(=O)NC[C@]12COC[C@H]1CN(Cc1cccnc1)C2 | 5.22
9 | O=C(c1ccnnc1)N1C[C@H](Oc2ccccn2)[C@H]2OCCC[C@H]21 | -0.00736
10 | Cc1cc(CN2CCN(CC(O)c3ccc(Cl)cc3)CC2)no1 (stereo not given) | -7.06
11 | O=C1N(CCCc2ccccc2)CCCC1(O)CNCc1ccccc1 (stereo not given) | 10.4
12 | CSc1sc(NC(=O)C2CCCN(C(N)=O)C2)nc1C (stereo not given) | 6.08
13 | CCSCc1nc(O)c2nnn(C3CCN(Cc4ccoc4)CC3)c2n1 | 4.71
14 | CC(C)(C)SCC(=O)NC(C)(C(N)=O)c1cccc(Cl)c1 (stereo not given) | 1.61
15 | Cc1ccc(C)c2c(C)c(C(=O)NCCCn3ccnn3)[nH]c12 | -0.84
16 | Cc1nnc(NC(=O)CN2CCCC2c2c(C)nn(C)c2C)s1 (stereo not given) | -14.1
17 | CCc1ccccc1CNC(=O)NCc1cnn(C)c1 | 2.14
18 | COc1ccc(CCN2CCCC(CN(C)Cc3[nH]cnc3C)C2)cc1 (stereo not given) | -11.7
19 | CCc1nccc(CN2CCC(CNC(=O)Nc3ccccc3)C2)n1 (stereo not given) | 9.99
20 | CCO[C@H]1CN(C)C[C@@H]1NC(=O)c1c[nH]nc1C1CCCCC1 | -5.56
21 | CN(C)C[C@@H]1CN(C(=O)c2cc(F)ccc2F)C[C@@H]1CO | 7.45
22 | Cc1nc(-c2cccs2)ccc1C(=O)N1CCN(CCO)CC1 | -56

Row | Structure (SMILES) | cytotoxicity at 10 µM [%]
23 | Cc1cc(C(=O)N2CC[C@@H]3CN(C)S(=O)(=O)[C@@H]3CC2)no1 | -7.55
24 | O=C1CCCN1CCC1CCCCN1C(=O)c1ccc(SCCO)cc1 (stereo not given) | -43
25 | CN1CCN(C(=O)c2cc(-c3cccs3)cs2)CC1 | 3.51
26 | CCC(NC(=O)Cn1ccc(=O)n(C)c1=O)c1ccccc1OC (stereo not given) | 7.23
27 | CC(C)C(C(=O)O)c1cccc(Cl)c1 (stereo not given) | -12.8
28 | O=C(O)[C@@H]1CN(Cc2cnc(C3CCCCC3)nc2)C[C@H]1C1CC1 | -10
29 | COC(=O)CCCC(=O)N1CCC(CO)(CCc2ccccc2)CC1 | 1.34
30 | CN(C)S(=O)(=O)c1cccc(NC(=O)Cc2ccon2)c1 | 9.48
31 | Cc1nc([C@H]2C[C@@H]3CCN(Cc4cnn(C)c4)C[C@H]3O2)sc1C | -1.96
32 | CCN(C1CCS(=O)(=O)C1)S(=O)(=O)c1cccc2cc(C)cnc12 (stereo not given) | -11
33 | CCn1ccnc1C1CCCN(C(=O)c2sc(C)nc2C)C1 (stereo not given) | 1.24
34 | CCc1nc(C)sc1CN1CC[C@](C)(O)[C@H](C)C1 | -2.11
35 | CCCn1nc(C)c(C(=O)N[C@@H]2CC[C@@H](N3CCCC3)[C@@H]2O)c1C | -4.79
36 | O=C1CC(NS(=O)(=O)N2CCOCC2)CN1Cc1ccccc1 (stereo not given) | 4.19
37 | Cc1occc1C(=O)N1CCOCC2(CCN(C3CCOCC3)C2)C1 (stereo not given) | 1.47
38 | O=C(C1CCCC1)N1CCC(C(O)c2ccc(F)cc2)CC1 (stereo not given) | 8.54
39 | CCOc1ccccc1CSCCn1nc2ccccn2c1=O | 1.88
40 | Cc1cc2c(=O)n3c(nc2s1)CCN(C(=O)c1cnn(C)c1)CC3 | -1.94
41 | O=C(Cc1ccccc1C(F)(F)F)N1CCC2(CC1)OCCCC2O (stereo not given) | -2.62
42 | NC(=O)c1ccc(S(=O)(=O)NC2CCN(Cc3ccccc3)C2=O)cc1 (stereo not given) | -9.96
43 | COc1ccc2cc(CN(C)C(C)c3nc(C4CC4)no3)ccc2c1 (stereo not given) | 3.18
44 | CC(C)N1CCC(Cc2cc(-c3cccc(C(=O)O)c3)ncn2)CC1 | -8.99

Row | Structure (SMILES) | cytotoxicity at 10 µM [%]
45 | CC1CCCCN1CCNC(=O)c1ccn(-c2ccccc2)n1 (stereo not given) | -15.2
46 | CC(CNS(=O)(=O)CCCC#N)c1ccsc1 (stereo not given) | 3.02
47 | COc1cccc(CN2CC(=O)N(c3ccccc3C)CC2C)c1OC (stereo not given) | 2.24
48 | CC(=O)Nc1ccsc1C(=O)N1CC[C@H]2CC[C@@H](C1)N2C | -1.47
49 | Cc1nccc(C2CN(Cc3cc[nH]n3)CCO2)n1 (stereo not given) | -6.92
50 | c1ccc(CN2CCN(c3ccc4nncn4n3)CC2)nc1 | -1.1
51 | CN1CCN(S(=O)(=O)c2ccc(Cl)c(Cl)c2)c2cnccc21 | 5.57
52 | CC(C)n1ccc2c(NC(=O)c3n[nH]c4c3CCC4)cccc21 | 7.64
53 | Cc1nc(NC(=O)NCc2cccnc2NCCN(C)C)sc1C | 4.51
54 | CS(=O)(=O)N1CCO[C@@H]2CN(C(=O)c3cccnc3)C[C@@H]2C1 | 7.64
55 | Cc1cc(C)c2nc(CN3CCC(CN)CC3)cc(O)c2c1 | 2.55
56 | Cc1nnc2n1CCN(CC(=O)Nc1cc(C(C)C)no1)C2 | -6.93
57 | CCC(=O)N1CCN(C(=O)c2ccc(OC)o2)[C@H]2CS(=O)(=O)C[C@H]21 | 0.224
58 | CCn1cnnc1C1CCN(C(=O)c2ccoc2C)CC1 | -8.04
59 | O=C(O)CC(CC(=O)NCCc1ccsc1)c1cccs1 (stereo not given) | -10.9
60 | CN(Cc1c(F)cccc1Cl)C(=O)c1cnn(CCN2CCOCC2)c1 | -4.2
61 | Cc1ncc(CN2CCc3c(nc4cc(C5CC5)nn4c3O)C2)n1C | 6.62
62 | CC(Cn1cccn1)n1cnc2cccc(Cl)c2c1=O (stereo not given) | -5.41
63 | CCOC(=O)c1ccc(Nc2ccc(OC)c(N3CCCC3=O)c2)nc1 | 8.46
64 | CC(C)c1nc(C2CCCN(Cc3nnc(C4CC4)o3)C2)no1 (stereo not given) | 5.65
65 | Cc1nc(-c2ccc(C(=O)O)cc2)cc(C2CCN(C(C)C)CC2)n1 | -6.69
66 | COc1ccc2c(c1)OCC(Cc1cncc(N)c1)C2 (stereo not given) | -0.918

Row | Structure (SMILES) | cytotoxicity at 10 µM [%]
67 | COCCN(Cc1ccccc1Cl)C(=O)c1c(C)cc(C)[nH]c1=O | -5.6
68 | CCC(C#N)NC(=O)c1sccc1OC (stereo not given) | 1.88
69 | CCC(C(=O)N(C)CCC1=CCN(C)CC1)c1ccccc1 (stereo not given) | -10.9
70 | CS(=O)(=O)N1CCC2(CC1)CC(CC(=O)NCC1CC1)c1ccccc12 (stereo not given) | 7.65
71 | Cn1cnc2c1CCN(Cc1ccc(C(=O)N3CCCC3)cc1)C2 | -8.62
72 | CCOc1cc(CN(C)CC(C)(C)O)ccc1OC(F)F | 2.31
73 | O=C(CN1CCOCC1)Nc1ncc(Br)cc1Br | 10.2
74 | COc1ncccc1CN1CCn2c(C(=O)N3CCCC3)cnc2C1 | 8.28
75 | COC(=O)c1cnc(C(=O)N(c2ccc(OC)c(F)c2)C(C)C)cn1 | -1.23
76 | CCC=C(C)C(=O)NCc1ccc(OC)nc1 | -4.13
77 | CCN(CC)S(=O)(=O)N1CCCC(c2nccn2Cc2cccnc2)C1 (stereo not given) | 7.07
78 | CC(=O)NC1CCN(c2nc(C)nc3c2c(C)nn3C)C1 (stereo not given) | 8.32
79 | Cc1cc(C(=O)N2CCc3ncc(CN4CCCC4)n3CC2)no1 | -108
80 | CC(C)NC(=O)NCc1nnc2n1C(C(=O)N(C)C)CC2 (stereo not given) | 5.45
81 | Cc1ncc2c(n1)CN(CCCOc1ccc(C#N)cc1)CC2 | -3.9
82 | Cc1cc(C(=O)N2CCCS2(=O)=O)c(C)o1 | -11.1
83 | Cc1csc2c(=O)n(CCSc3cnn[nH]3)cnc12 | -3.61
84 | CC(C)CCn1c(=O)[nH]c2cn(-c3ccc(F)cc3)c(=O)n21 | 2.97
85 | Nc1cc(-c2cc[nH]n2)nc(N2CCCC2)n1 | 1.56
86 | CCn1cnnc1C1CCN(C(=O)COCCc2ccccc2)CC1 | 0.602
87 | Cn1ccnc1CN1CC[C@H](O)[C@@H](n2ccc(=O)[nH]c2=O)CC1 | -9.31
88 | CN(C)C(=O)CO[C@H]1CN(Cc2ccc(F)cc2)[C@@H]2CCCO[C@H]12 | -22.3

Row | Structure (SMILES) | cytotoxicity at 10 µM [%]
89 | CC(O)(CNC(=O)c1cccnc1-n1cccn1)c1cccs1 (stereo not given) | 7.9
90 | C1CCC(NCC2(N3CCOCC3)CCSC2)C1 (stereo not given) | -10.8
91 | COc1cc(CNc2ccccc2Cl)ccc1OCC(=O)O | 6.15
92 | COCC1CCN(C(=O)c2cn(Cc3cccc(C(F)(F)F)c3)nn2)C1 (stereo not given) | -0.695
93 | Cc1ccc(C(=O)NS(=O)(=O)c2ccccc2Cl)c(=O)[nH]1 | -8.81
94 | COc1ncccc1CN1C[C@@H]2COC[C@]2(CNS(C)(=O)=O)C1 | 8.01
95 | c1cc(C2CCN(Cc3nc(-c4ccsc4)no3)CC2)[nH]n1 | 8.44
96 | CCc1c(C)sc2c1c(N)nc(=O)n2CCN(C)C | 3.85
97 | Cc1cc(NC(=O)CN2CCn3c(nnc3C3CC3)C2)on1 | -9.92
98 | COc1ccccc1C1CCN(c2ccc3cc[nH]c3n2)CC1 | -6.78
99 | O=C(Cn1[nH]c2ccccc2c1=O)N1CCCC(CC2CC2)(C(=O)O)C1 (stereo not given) | 3.15
100 | COc1cccc(-c2nc(C)c(C(=O)NCCC(=O)O)s2)c1 | 8.69
101 | Cc1cccc(NC(=O)N2CCC3(CCC(C(=O)N(C)C)O3)CC2)c1 (stereo not given) | -107
102 | O=C(NC[C@H]1OC[C@@H]2CCN(C(=O)c3ccco3)C[C@@H]21)C1CC1 | -6.2
103 | COc1ccccc1OCCc1cc(C2CCNC2)n[nH]1 (stereo not given) | -17.1
104 | CSc1nnc(C2CCN(C(=O)N3CCCC3)CC2)n1C | 2.11
105 | COc1cccc(CC(=O)N2CCc3ncnc(NCCO)c3CC2)c1 | -4.12
106 | N#Cc1ccc(C(=O)N2CCc3c(COCC4CC4)cncc3C2)cc1 | -98.8
107 | COc1ccc(C(=O)N2CCCS2(=O)=O)cc1OC | -17.6
108 | COc1cccc(OC)c1-c1ccnc2cc(CC(=O)NC3CC3)nn12 | -2.67
109 | Cc1ccccc1C(NC(=O)NCC1(CO)CC1)C1CC1 (stereo not given) | -7.16
110 | CCn1nccc1CN(C)C(=O)Cn1cc2c(n1)c(C)nn2CC | 15.4
